Experimental data: ChEMBL document CHEMBL2375313, “Synthesis, in vitro antitumor evaluation and DNA-binding study of novel tetrahydroquinolines and some derived tricyclic and tetracyclic ring systems” (Eur J Med Chem, 2013)

Key:
Format in all cases: functional
NCI/ADR-RES = assay: Cytotoxicity against human NCI/ADR-RES cells assessed as growth inhibition at 10 uM after 48 hrs by sulphorhodamine B assay; conditions: read-out: GI
Outline: (§1)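 NCI-60 one-dose screen per the NCI Drug Evaluation Branch protocol. Cells given a single 10 µM concentration with 48 h continuous exposure. Growth estimated by sulphorhodamine B protein assay. Result expressed as percentage growth inhibition relative to untreated growth.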

PC-3 = assay: Cytotoxicity against human PC3 cells assessed as growth inhibition at 10 uM after 48 hrs by sulphorhodamine B assay; conditions: PC-3, 48 h, read-out: GI; outline: as §1
[1] = Cytotoxicity against human EKVX cells assessed as growth inhibition at 10 uM after 48 hrs by sulphorhodamine B assay; conditions: read-out: GI; outline: as §1
M14 = assay: Cytotoxicity against human M14 cells assessed as growth inhibition at 10 uM after 48 hrs by sulphorhodamine B assay; conditions: M14, 48 h, read-out: GI; outline: as §1
SNB-19 = assay: Cytotoxicity against human SNB19 cells assessed as growth inhibition at 10 uM after 48 hrs by sulphorhodamine B assay; conditions: SNB-19, 48 h, read-out: GI; outline: as §1
U-251 = assay: Cytotoxicity against human U251 cells assessed as growth inhibition at 10 uM after 48 hrs by sulphorhodamine B assay; conditions: U-251, 48 h, read-out: GI; outline: as §1
UACC-62 = assay: Cytotoxicity against human UACC62 cells assessed as growth inhibition at 10 uM after 48 hrs by sulphorhodamine B assay; conditions: UACC-62, 48 h, read-out: GI; outline: as §1
HT-29 = assay: Cytotoxicity against human HT-29 cells assessed as growth inhibition at 10 uM after 48 hrs by sulphorhodamine B assay; conditions: HT-29, 48 h, read-out: GI; outline: as §1
UO-31 = assay: Cytotoxicity against human UO31 cells assessed as growth inhibition at 10 uM after 48 hrs by sulphorhodamine B assay; conditions: UO-31, 48 h, read-out: GI; outline: as §1
MCF7 = assay: Cytotoxicity against human MCF7 cells assessed as growth inhibition at 10 uM after 48 hrs by sulphorhodamine B assay; conditions: MCF7, 48 h, read-out: GI; outline: as §1
MDA-MB-468 = assay: Cytotoxicity against human MDA-MB-468 cells assessed as growth inhibition at 10 uM after 48 hrs by sulphorhodamine B assay; conditions: MDA-MB-468, 48 h, read-out: GI; outline: as §1
Hs-578T = assay: Cytotoxicity against human Hs578T cells assessed as growth inhibition at 10 uM after 48 hrs by sulphorhodamine B assay; conditions: read-out: GI; outline: as §1
MOLT-4 = assay: Cytotoxicity against human MOLT4 cells assessed as growth inhibition at 10 uM after 48 hrs by sulphorhodamine B assay; conditions: MOLT-4, 48 h, read-out: GI; outline: as §1
RPMI-8226 = assay: Cytotoxicity against human RPMI8226 cells assessed as growth inhibition at 10 uM after 48 hrs by sulphorhodamine B assay; conditions: RPMI-8226, 48 h, read-out: GI; outline: as §1
A549 = assay: Cytotoxicity against human A549 cells assessed as growth inhibition at 10 uM after 48 hrs by sulphorhodamine B assay; conditions: A549, 48 h, read-out: GI; outline: as §1
IGROV-1 = assay: Cytotoxicity against human IGROV1 cells assessed as growth inhibition at 10 uM after 48 hrs by sulphorhodamine B assay; conditions: IGROV-1, 48 h, read-out: GI; outline: as §1
RXF 393 = assay: Cytotoxicity against human RXF393 cells assessed as growth inhibition at 10 uM after 48 hrs by sulphorhodamine B assay; conditions: RXF 393, 48 h, read-out: GI; outline: as §1
OVCAR-4 = assay: Cytotoxicity against human OVCAR4 cells assessed as growth inhibition at 10 uM after 48 hrs by sulphorhodamine B assay; conditions: OVCAR-4, 48 h, read-out: GI; outline: as §1
K562 = assay: Cytotoxicity against human K562 cells assessed as growth inhibition at 10 uM after 48 hrs by sulphorhodamine B assay; conditions: K562, 48 h, read-out: GI; outline: as §1
SK-MEL-2 = assay: Cytotoxicity against human SK-MEL-2 cells assessed as growth inhibition at 10 uM after 48 hrs by sulphorhodamine B assay; conditions: SK-MEL-2, 48 h, read-out: GI; outline: as §1
HL-60(TB) = assay: Cytotoxicity against human HL-60(TB) cells assessed as growth inhibition at 10 uM after 48 hrs by sulphorhodamine B assay; conditions: HL-60, 48 h, read-out: GI
Outline: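 NCI-60 one-dose primary screen run to the Drug Evaluation Branch protocol. Cells are exposed to a single 10 µM concentration for 48 h continuously, and growth is read by SRB protein assay. Data are reported as percent growth of treated cells, expressed as % growth inhibition.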

OVCAR-5 = assay: Cytotoxicity against human OVCAR5 cells assessed as growth inhibition at 10 uM after 48 hrs by sulphorhodamine B assay; conditions: OVCAR-5, 48 h, read-out: GI; outline: as §1
DU-145 = assay: Cytotoxicity against human DU145 cells assessed as growth inhibition at 10 uM after 48 hrs by sulphorhodamine B assay; conditions: DU-145, 48 h, read-out: GI; outline: as §1
SK-OV-3 = assay: Cytotoxicity against human SKOV3 cells assessed as growth inhibition at 10 uM after 48 hrs by sulphorhodamine B assay; conditions: SK-OV-3, 48 h, read-out: GI; outline: as §1
NCI-H23 = assay: Cytotoxicity against human NCI-H23 cells assessed as growth inhibition at 10 uM after 48 hrs by sulphorhodamine B assay; conditions: NCI-H23, 48 h, read-out: GI; outline: as §1
HOP-92 = assay: Cytotoxicity against human HOP92 cells assessed as growth inhibition at 10 uM after 48 hrs by sulphorhodamine B assay; conditions: HOP-92, 48 h, read-out: GI; outline: as §1
CCRF-CEM = assay: Cytotoxicity against human CCRF-CEM cells assessed as growth inhibition at 10 uM after 48 hrs by sulphorhodamine B assay; conditions: read-out: GI; outline: as §1
MDA-MB-435 = assay: Cytotoxicity against human MDA-MB-435 cells assessed as growth inhibition at 10 uM after 48 hrs by sulphorhodamine B assay; conditions: MDA-MB-435, 48 h, read-out: GI; outline: as §1
SK-MEL-5 = assay: Cytotoxicity against human SK-MEL-5 cells assessed as growth inhibition at 10 uM after 48 hrs by sulphorhodamine B assay; conditions: SK-MEL-5, 48 h, read-out: GI; outline: as §1
HCT-116 = assay: Cytotoxicity against human HCT116 cells assessed as growth inhibition at 10 uM after 48 hrs by sulphorhodamine B assay; conditions: HCT-116, 48 h, read-out: GI; outline: as §1
SF-268 = assay: Cytotoxicity against human SF268 cells assessed as growth inhibition at 10 uM after 48 hrs by sulphorhodamine B assay; conditions: SF-268, 48 h, read-out: GI; outline: as §1
HCT-15 = assay: Cytotoxicity against human HCT15 cells assessed as growth inhibition at 10 uM after 48 hrs by sulphorhodamine B assay; conditions: HCT-15, 48 h, read-out: GI; outline: as §1
SF-295 = assay: Cytotoxicity against human SF295 cells assessed as growth inhibition at 10 uM after 48 hrs by sulphorhodamine B assay; conditions: SF-295, 48 h, read-out: GI; outline: as §1
SR = assay: Cytotoxicity against human SR cells assessed as growth inhibition at 10 uM after 48 hrs by sulphorhodamine B assay; conditions: read-out: GI; outline: as §1
LOX IMVI = assay: Cytotoxicity against human LOXIMVI cells assessed as growth inhibition at 10 uM after 48 hrs by sulphorhodamine B assay; conditions: read-out: GI; outline: as §1
SNB-75 = assay: Cytotoxicity against human SNB75 cells assessed as growth inhibition at 10 uM after 48 hrs by sulphorhodamine B assay; conditions: SNB-75, 48 h, read-out: GI; outline: as §1
T47D = assay: Cytotoxicity against human T47D cells assessed as growth inhibition at 10 uM after 48 hrs by sulphorhodamine B assay; conditions: read-out: GI; outline: as §1
NCI-H522 = assay: Cytotoxicity against human NCI-H522 cells assessed as growth inhibition at 10 uM after 48 hrs by sulphorhodamine B assay; conditions: NCI-H522, 48 h, read-out: GI; outline: as §1
ACHN = assay: Cytotoxicity against human ACHN cells assessed as growth inhibition at 10 uM after 48 hrs by sulphorhodamine B assay; conditions: read-out: GI; outline: as §1
A498 = assay: Cytotoxicity against human A498 cells assessed as growth inhibition at 10 uM after 48 hrs by sulphorhodamine B assay; conditions: A498, 48 h, read-out: GI; outline: as §1
CAKI-1 = assay: Cytotoxicity against human Caki1 cells assessed as growth inhibition at 10 uM after 48 hrs by sulphorhodamine B assay; conditions: CAKI-1, 48 h, read-out: GI; outline: as §1

CC1CCCc2c1nc(N)c(C#N)c2-c1ccc(Cl)cc1 (stereo unspecified)
inhibition of growth at 10 µM (NCI/ADR-RES): < 10%
inhibition of growth at 10 µM (PC-3): < 10%
inhibition of growth at 10 µM [1]: 39.5%
inhibition of growth at 10 µM (M14): < 10%
inhibition of growth at 10 µM (SNB-19): 20.5%
inhibition of growth at 10 µM (U-251): < 10%
inhibition of growth at 10 µM (UACC-62): 24.2%
inhibition of growth at 10 µM (HT-29): < 10%
inhibition of growth at 10 µM (UO-31): < 10%
inhibition of growth at 10 µM (MCF7): 31.5%
inhibition of growth at 10 µM (MDA-MB-468): 36.5%
inhibition of growth at 10 µM (Hs-578T): 25%
inhibition of growth at 10 µM (MOLT-4): < 10%
inhibition of growth at 10 µM (RPMI-8226): 18.2%
inhibition of growth at 10 µM (A549): < 10%
inhibition of growth at 10 µM (IGROV-1): < 10%
inhibition of growth at 10 µM (RXF 393): < 10%
inhibition of growth at 10 µM (OVCAR-4): 10.1%
inhibition of growth at 10 µM (K562): 11.8%
inhibition of growth at 10 µM (SK-MEL-2): 15%
inhibition of growth at 10 µM (HL-60(TB)): < 10%
inhibition of growth at 10 µM (OVCAR-5): < 10%
inhibition of growth at 10 µM (DU-145): < 10%
inhibition of growth at 10 µM (SK-OV-3): < 10%
inhibition of growth at 10 µM (NCI-H23): < 10%
inhibition of growth at 10 µM (HOP-92): 10%
inhibition of growth at 10 µM (CCRF-CEM): 13.3%
inhibition of growth at 10 µM (MDA-MB-435): < 10%
inhibition of growth at 10 µM (SK-MEL-5): < 10%
inhibition of growth at 10 µM (HCT-116): < 10%
inhibition of growth at 10 µM (SF-268): 11.3%
inhibition of growth at 10 µM (HCT-15): < 10%
inhibition of growth at 10 µM (SF-295): < 10%
inhibition of growth at 10 µM (SR): < 10%
inhibition of growth at 10 µM (LOX IMVI): < 10%
inhibition of growth at 10 µM (SNB-75): 26.8%
inhibition of growth at 10 µM (T47D): 17.2%
inhibition of growth at 10 µM (NCI-H522): < 10%
inhibition of growth at 10 µM (ACHN): < 10%
inhibition of growth at 10 µM (A498): 21.7%
inhibition of growth at 10 µM (CAKI-1): < 10%
